Values joined by “and” are separate entries in the source; they are usually repeats but may differ in a detail not shown here. Equal values may be shown once.
Legend:
Rattus norvegicus [1] = test: Antiovulatory activity in CD rat assessed as blockade of ovulation at 10 mg, sc administered as six doses at 1200, 1230, 1300, 1350, 1400 and 1450 hrs during proestrus stage measured during estrus stage by dissecting microscopic analysis; assay type: functional
How it was run: (§1)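 Cycling Charles River CD rats were given six subcutaneous injections of analogue in 0.1 mL propylene glycol on the afternoon of proestrus, and controls received vehicle alone. Rats were killed the next morning (estrus). Ovulating animals were scored and ova in the oviducts were counted under a dissecting microscope.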

Rattus norvegicus [2] = test: Antiovulatory activity in sc dosed CD rat assessed as blockade of ovulation administered as six doses at 1200, 1230, 1300, 1350, 1400 and 1450 hrs during proestrus stage measured during estrus stage by dissecting microscopic analysis; assay type: functional; how it was run: as §1
[3] = target: T1, Gonadotropin-releasing hormone receptor (Rattus norvegicus) (UniProt P30969); test: In vitro antagonist activity at GNRHR in CD rat anterior pituitary gland assessed as inhibition of LH-RH-stimulated LH release at compound to LH-RH molar ratio of 28 after 4 hrs by radioimmunoassay; conditions: concentration not given here
T1 sequence (whole entry): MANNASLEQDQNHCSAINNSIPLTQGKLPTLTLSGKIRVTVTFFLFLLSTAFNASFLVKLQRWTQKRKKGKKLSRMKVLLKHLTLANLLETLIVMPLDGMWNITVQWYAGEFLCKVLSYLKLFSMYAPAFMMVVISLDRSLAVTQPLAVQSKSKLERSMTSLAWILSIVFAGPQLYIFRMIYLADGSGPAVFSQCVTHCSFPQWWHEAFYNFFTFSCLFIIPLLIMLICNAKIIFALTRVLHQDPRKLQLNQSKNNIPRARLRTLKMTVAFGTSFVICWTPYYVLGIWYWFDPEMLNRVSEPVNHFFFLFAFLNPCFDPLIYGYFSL
How it was run: (§2)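 Anterior pituitaries from diestrus CD rats (200-250 g) were dissociated enzymatically (collagenase, hyaluronidase, then Viokase). Cells were cultured 4 days at 1.67 × 10^5 cells/mL in DME with 10% horse serum and 2.5% fetal calf serum, then washed serum-free. Duplicate cultures received LH-RH (2-5 × 10^-10 M) with a single analogue concentration in serum-free DME for 4 h at 37 °C. LH in the medium was measured by RIA and reported as % inhibition of LH-RH-stimulated release.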

[4] = target: T1, Gonadotropin-releasing hormone receptor (Rattus norvegicus); test: In vitro antagonist activity at GNRHR in CD rat anterior pituitary gland assessed as inhibition of LH-RH-stimulated LH release at compound to LH-RH molar ratio of 5 after 4 hrs by radioimmunoassay; conditions: concentration not given here; how it was run: as §2
[5] = target: T1, Gonadotropin-releasing hormone receptor (Rattus norvegicus); test: In vitro antagonist activity at GNRHR in CD rat anterior pituitary gland assessed as inhibition of LH-RH-stimulated LH release at compound to LH-RH molar ratio of 500 after 4 hrs by radioimmunoassay; conditions: concentration not given here; how it was run: as §2
Rattus norvegicus [6] = test: Antiovulatory activity in CD rat assessed as blockade of ovulation at 0.3 mg, sc administered as six doses at 1200, 1230, 1300, 1350, 1400 and 1450 hrs during proestrus stage measured during estrus stage by dissecting microscopic analysis; assay type: functional; how it was run: as §1
[7] = target: T1, Gonadotropin-releasing hormone receptor (Rattus norvegicus); test: In vitro antagonist activity at GNRHR in CD rat anterior pituitary gland assessed as ratio of molar concentration of compound to LH-RH for inhibition of LH-RH-stimulated LH release after 4 hrs by radioimmunoassay
How it was run: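 Monolayers were cultured 4 days from dissociated anterior pituitary cells of diestrus CD rats. They were exposed in duplicate to LH-RH (2-5 × 10^-10 M) plus multiple analogue concentrations in serum-free DME for 4 h at 37 °C. LH in the medium was measured by radioimmunoassay. The ED50 molar ratio is the analogue:LH-RH molar ratio giving 50% inhibition of LH-RH-stimulated LH release.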

[8] = target: T1, Gonadotropin-releasing hormone receptor (Rattus norvegicus); test: In vitro antagonist activity at GNRHR in CD rat anterior pituitary gland assessed as inhibition of LH-RH-stimulated LH release at compound to LH-RH molar ratio of 40 after 4 hrs by radioimmunoassay; conditions: concentration not given here; how it was run: as §2
[9] = target: T1, Gonadotropin-releasing hormone receptor (Rattus norvegicus); test: In vitro antagonist activity at GNRHR in CD rat anterior pituitary gland assessed as inhibition of LH-RH-stimulated LH release at compound to LH-RH molar ratio of 100 after 4 hrs by radioimmunoassay; conditions: concentration not given here; how it was run: as §2
[10] = target: T1, Gonadotropin-releasing hormone receptor (Rattus norvegicus); test: In vitro antagonist activity at GNRHR in CD rat anterior pituitary gland assessed as inhibition of LH-RH-stimulated LH release at compound to LH-RH molar ratio of 1.7 after 4 hrs by radioimmunoassay; conditions: concentration not given here; how it was run: as §2
[11] = target: T1, Gonadotropin-releasing hormone receptor (Rattus norvegicus); test: In vitro antagonist activity at GNRHR in CD rat anterior pituitary gland assessed as inhibition of LH-RH-stimulated LH release at compound to LH-RH molar ratio of 20 after 4 hrs by radioimmunoassay; conditions: concentration not given here; how it was run: as §2
Rattus norvegicus [12] = test: Antiovulatory activity in CD rat assessed as blockade of ovulation at 0.1 mg, sc administered as six doses at 1200, 1230, 1300, 1350, 1400 and 1450 hrs during proestrus stage measured during estrus stage by dissecting microscopic analysis; assay type: functional; how it was run: as §1
[13] = Solubility of the compound in water; assay type: physicochemical
[14] = Solubility of the compound in 0.9% sodium chloride; assay type: physicochemical

In the case of `CCNC(=O)[C@@H]1CCCN1C(=O)[C@H](CCCNC(=N)N)NC(=O)[C@H](CC(C)C)NC(=O)[C@@H](Cc1ccccc1)NC(=O)[C@H](Cc1ccc(O)cc1)NC(=O)[C@H](CO)NC(=O)[C@H](Cc1c[nH]c2ccccc12)NC(=O)[C@H](CCC(N)=O)NC(=O)OCc1ccccc1.Cl`, the “inhibition (INH)” value (Rattus norvegicus [1]) is reported as 0% and the ED50 (Rattus norvegicus [2]) is reported as greater than 10 mg.
For `CCNC(=O)[C@@H]1CCCN1C(=O)[C@H](CCCNC(=N)N)NC(=O)[C@H](CC(C)C)NC(=O)[C@H](NC(=O)[C@H](Cc1ccc(O)cc1)NC(=O)[C@H](CO)NC(=O)[C@H](Cc1c[nH]c2ccccc12)NC(=O)[C@H](CCC(N)=O)NC(=O)OCc1ccccc1)[C@@H](O)c1ccccc1`, the inhibition [3] was 82% and the inhibition [4] was 77%.
In the case of `CC(C)C[C@H](NC(=O)[C@@H](Cc1ccccc1)NC(=O)[C@H](Cc1ccc(O)cc1)NC(=O)[C@H](CO)NC(=O)[C@H](Cc1c[nH]c2ccccc12)NC(=O)[C@@H](Cc1ccccc1)NC(=O)[C@@H]1CCC(=O)N1)C(=O)N[C@@H](CCCNC(=N)N)C(=O)N1CCC[C@H]1C(=O)NCC(N)=O.Cl`, the inhibition [5] is reported as 98%, the ED50 (Rattus norvegicus [2]) is reported as 0.1 mg and the “inhibition (INH)” value (Rattus norvegicus [6]) is reported as 100%. For the same compound, the ED50 [7] was 76 molar ratio.
In the case of `CCNC(=O)[C@@H]1CCCN1C(=O)[C@H](CCCNC(=N)N)NC(=O)[C@H](CC(C)C)NC(=O)[C@@H](Cc1ccccc1)NC(=O)[C@H](Cc1ccc(O)cc1)NC(=O)[C@H](CO)NC(=O)[C@H](Cc1c[nH]c2ccccc12)NC(=O)[C@H](CCC(N)=O)NC(=O)OCc1ccccc1`, the inhibition [8] is reported as 70%, the inhibition [9] is reported as 70% and the ED50 [7] is reported as 12.8 molar ratio and 7.7 molar ratio.
For `CC(C)C[C@H](NC(=O)[C@@H](Cc1c[nH]c2ccccc12)NC(=O)[C@H](Cc1ccc(O)cc1)NC(=O)[C@H](CO)NC(=O)[C@H](Cc1c[nH]c2ccccc12)NC(=O)[C@H](COCc1ccccc1)NC(=O)OC(C)(C)C)C(=O)N[C@@H](CCCNC(=N)N)C(=O)N1CCC[C@H]1C(=O)NCC(N)=O`, the inhibition [10] was 64%, the inhibition [11] was 71% and the ED50 [7] was 1.3 molar ratio and 2 molar ratio.
With `CC(=O)O.CC(C)C[C@H](NC(=O)[C@@H](Cc1c[nH]c2ccccc12)NC(=O)[C@H](Cc1ccc(O)cc1)NC(=O)[C@H](CO)NC(=O)[C@H](Cc1c[nH]c2ccccc12)NC(=O)[C@H](COCc1ccccc1)NC(=O)OC(C)(C)C)C(=O)N[C@@H](CCCNC(=N)N)C(=O)N1CCC[C@H]1C(=O)NCC(N)=O` the ED50 (Rattus norvegicus [2]) was 0.05 mg, the “inhibition (INH)” value (Rattus norvegicus [12]) was 100% and the solubility [13] was 3000 µg/mL. It also gave a solubility [14] of 16 µg/mL.

Source: ChEMBL document CHEMBL3272173, “Synthesis and biological activity of peptide antagonists of luliberin (luteinizing hormone-releasing hormone)” (J Med Chem, 1979)
